According to ChEMBL document CHEMBL4425133, “Discovery and Pharmacokinetic and Pharmacological Properties of the Potent and Selective MET Kinase Inhibitor 1-{6-[6-(4-Fluorophenyl)-[1,2,4]triazolo[4,3-b]pyridazin-3-ylsulfanyl]benzothiazol-2-yl}-3-(2-morpholin-4-ylethyl)urea (SAR125844)” (J Med Chem, 2016):
In brackets after ≈: the same amount, converted by molar mass. Activity calls are given as the source filed them. No cut-off for these calls is given here.

Experiments:
Cytochrome P450 3A4 [1] = molecular target: T1, Cytochrome P450 3A4 (Homo sapiens, UniProt P08684); experiment: Inhibition of human recombinant CYP3A4 co-expressed with human P450 reductase and human b5 reductase assessed as reduction in 7-Hydroxyquinoline production using 7-benzyloxyquinoline as substrate and NADPH incubated for 15 mins by fluorimetry; type: ADME
T1 sequence (P08684 whole entry): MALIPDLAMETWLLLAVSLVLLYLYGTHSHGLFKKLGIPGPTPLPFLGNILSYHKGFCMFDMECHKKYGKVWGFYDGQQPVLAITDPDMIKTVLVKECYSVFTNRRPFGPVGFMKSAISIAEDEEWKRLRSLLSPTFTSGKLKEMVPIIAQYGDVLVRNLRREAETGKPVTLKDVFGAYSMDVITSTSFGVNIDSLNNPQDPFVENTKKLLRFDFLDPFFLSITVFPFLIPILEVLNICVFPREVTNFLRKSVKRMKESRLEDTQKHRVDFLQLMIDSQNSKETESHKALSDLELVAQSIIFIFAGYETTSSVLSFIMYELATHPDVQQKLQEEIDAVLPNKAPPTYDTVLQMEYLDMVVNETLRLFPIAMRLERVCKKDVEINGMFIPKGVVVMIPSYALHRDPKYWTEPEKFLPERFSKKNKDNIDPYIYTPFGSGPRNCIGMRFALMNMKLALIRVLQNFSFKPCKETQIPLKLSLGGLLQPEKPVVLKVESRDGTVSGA

[2] = molecular target: Hepatocyte growth factor receptor (Homo sapiens, UniProt P08581, Y1230H); experiment: Inhibition of phosphorylated MET Y1230H mutant (unknown origin) pre-incubated for 30 mins before biotinylated poly(glutamate-alanine-tyrosine) peptide addition and measured after 5 mins by HTRF assay
Chain of Hepatocyte growth factor receptor (Homo sapiens, UniProt P08581, Y1230H) (P08581 25-1390 Y1230H limits assumed): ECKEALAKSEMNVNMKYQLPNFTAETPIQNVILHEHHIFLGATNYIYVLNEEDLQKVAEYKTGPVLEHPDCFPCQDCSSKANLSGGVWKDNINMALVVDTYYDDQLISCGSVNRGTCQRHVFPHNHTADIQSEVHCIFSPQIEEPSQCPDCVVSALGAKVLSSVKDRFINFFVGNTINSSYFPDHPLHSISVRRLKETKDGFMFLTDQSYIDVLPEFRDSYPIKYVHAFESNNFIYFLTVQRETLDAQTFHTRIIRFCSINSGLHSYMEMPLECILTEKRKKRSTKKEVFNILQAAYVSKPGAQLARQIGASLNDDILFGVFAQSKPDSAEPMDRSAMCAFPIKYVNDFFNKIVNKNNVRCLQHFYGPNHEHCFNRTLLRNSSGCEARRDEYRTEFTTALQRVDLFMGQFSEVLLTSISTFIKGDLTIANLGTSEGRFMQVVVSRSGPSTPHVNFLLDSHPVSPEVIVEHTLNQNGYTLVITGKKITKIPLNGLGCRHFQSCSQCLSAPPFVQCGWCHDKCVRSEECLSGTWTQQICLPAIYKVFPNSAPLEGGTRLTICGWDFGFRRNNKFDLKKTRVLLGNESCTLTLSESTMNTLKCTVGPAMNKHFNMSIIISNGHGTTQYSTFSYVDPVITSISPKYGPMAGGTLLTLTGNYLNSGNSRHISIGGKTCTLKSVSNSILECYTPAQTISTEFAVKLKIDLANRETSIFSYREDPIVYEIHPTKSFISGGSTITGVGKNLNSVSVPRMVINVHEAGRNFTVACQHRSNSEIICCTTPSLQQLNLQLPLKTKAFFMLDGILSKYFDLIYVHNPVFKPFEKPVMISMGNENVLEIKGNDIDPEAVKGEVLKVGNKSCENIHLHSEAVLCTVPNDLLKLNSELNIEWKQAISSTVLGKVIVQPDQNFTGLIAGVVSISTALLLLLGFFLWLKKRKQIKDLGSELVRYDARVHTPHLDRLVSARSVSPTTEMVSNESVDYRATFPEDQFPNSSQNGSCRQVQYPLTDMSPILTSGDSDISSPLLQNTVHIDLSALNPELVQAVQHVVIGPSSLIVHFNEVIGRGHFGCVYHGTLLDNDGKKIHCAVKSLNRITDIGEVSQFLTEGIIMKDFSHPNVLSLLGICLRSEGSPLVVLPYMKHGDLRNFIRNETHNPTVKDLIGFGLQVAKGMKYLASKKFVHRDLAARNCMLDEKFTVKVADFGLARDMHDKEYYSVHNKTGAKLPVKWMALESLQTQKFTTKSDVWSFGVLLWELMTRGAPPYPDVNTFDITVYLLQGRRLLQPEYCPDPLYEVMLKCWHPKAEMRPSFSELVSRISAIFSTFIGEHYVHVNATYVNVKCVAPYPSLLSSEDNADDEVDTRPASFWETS

[3] = molecular target: T2, Hepatocyte growth factor receptor (Homo sapiens, UniProt P08581); experiment: Inhibition of wild type phosphorylated MET (unknown origin) pre-incubated for 30 mins before biotinylated poly(glutamate-alanine-tyrosine) peptide addition and measured after 5 mins by HTRF assay
T2 sequence (P08581 whole entry): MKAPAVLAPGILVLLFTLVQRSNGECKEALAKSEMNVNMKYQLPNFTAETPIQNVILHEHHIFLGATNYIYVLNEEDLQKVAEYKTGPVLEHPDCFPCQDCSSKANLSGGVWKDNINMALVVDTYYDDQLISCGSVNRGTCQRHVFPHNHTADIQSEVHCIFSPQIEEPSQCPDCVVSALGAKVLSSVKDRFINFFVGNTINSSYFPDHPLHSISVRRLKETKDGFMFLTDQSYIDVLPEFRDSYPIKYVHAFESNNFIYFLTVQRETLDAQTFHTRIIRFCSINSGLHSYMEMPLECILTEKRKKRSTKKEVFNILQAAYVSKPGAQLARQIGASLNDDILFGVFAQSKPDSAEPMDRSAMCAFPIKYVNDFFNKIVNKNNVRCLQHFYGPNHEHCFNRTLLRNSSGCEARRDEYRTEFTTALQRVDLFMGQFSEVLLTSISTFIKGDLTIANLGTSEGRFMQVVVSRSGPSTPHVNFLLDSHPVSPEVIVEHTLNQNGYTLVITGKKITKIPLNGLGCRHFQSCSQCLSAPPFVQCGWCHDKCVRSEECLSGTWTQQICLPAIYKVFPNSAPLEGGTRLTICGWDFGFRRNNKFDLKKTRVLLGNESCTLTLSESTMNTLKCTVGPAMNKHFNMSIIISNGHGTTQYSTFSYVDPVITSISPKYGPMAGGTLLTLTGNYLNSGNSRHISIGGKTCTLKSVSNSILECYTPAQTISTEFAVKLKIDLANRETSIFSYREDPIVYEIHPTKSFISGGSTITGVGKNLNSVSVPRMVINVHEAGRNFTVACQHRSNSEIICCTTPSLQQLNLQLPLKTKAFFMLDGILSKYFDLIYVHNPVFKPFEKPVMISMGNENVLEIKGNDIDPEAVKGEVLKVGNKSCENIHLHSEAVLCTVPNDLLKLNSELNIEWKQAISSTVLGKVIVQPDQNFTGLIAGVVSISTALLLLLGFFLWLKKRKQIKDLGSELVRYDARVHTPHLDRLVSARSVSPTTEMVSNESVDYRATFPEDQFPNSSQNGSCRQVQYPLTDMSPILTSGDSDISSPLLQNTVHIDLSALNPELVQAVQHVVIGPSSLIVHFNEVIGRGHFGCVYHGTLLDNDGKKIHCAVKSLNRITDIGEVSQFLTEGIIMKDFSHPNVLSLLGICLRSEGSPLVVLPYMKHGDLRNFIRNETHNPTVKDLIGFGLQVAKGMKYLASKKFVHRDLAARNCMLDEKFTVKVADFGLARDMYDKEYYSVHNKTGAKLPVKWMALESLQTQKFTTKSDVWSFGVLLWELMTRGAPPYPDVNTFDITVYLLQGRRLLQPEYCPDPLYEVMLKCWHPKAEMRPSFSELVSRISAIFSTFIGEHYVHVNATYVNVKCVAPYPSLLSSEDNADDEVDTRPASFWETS

[4] = Drug metabolism in human hepatic microsomes at 5 uM incubated for 20 mins in presence of NADPH by liquid chromatography-tandem mass spectrometry; type: ADME, Microsome; settings: liver microsomes, read-out: Drug metabolism
Cytochrome P450 3A4 [5] = molecular target: T1, Cytochrome P450 3A4; experiment: Mechanism based time dependent inhibition of human recombinant CYP3A4 co-expressed with human P450 reductase and human b5 reductase assessed as reduction in 7-Hydroxyquinoline production using 7-benzyloxyquinoline as substrate and NADPH measured every 3 mins for 15 mins by fluorimetry; type: ADME; settings: recombinant enzyme, 0.25 h
[6] = Apparent permeability from apical to basolateral side in human Caco2/TC7 cells at 20 uM by liquid chromatography-tandem mass spectrometry; settings: Caco-2
[7] = Equilibrium solubility in phosphate buffer in absence of 10% Labrasol at pH 7.4; type: physicochemical
[8] = molecular target: Cyclin-dependent kinase 9 (Homo sapiens, UniProt P50750); experiment: Inhibition of CDK9 (unknown origin)
Chain of Cyclin-dependent kinase 9 (P50750 whole entry): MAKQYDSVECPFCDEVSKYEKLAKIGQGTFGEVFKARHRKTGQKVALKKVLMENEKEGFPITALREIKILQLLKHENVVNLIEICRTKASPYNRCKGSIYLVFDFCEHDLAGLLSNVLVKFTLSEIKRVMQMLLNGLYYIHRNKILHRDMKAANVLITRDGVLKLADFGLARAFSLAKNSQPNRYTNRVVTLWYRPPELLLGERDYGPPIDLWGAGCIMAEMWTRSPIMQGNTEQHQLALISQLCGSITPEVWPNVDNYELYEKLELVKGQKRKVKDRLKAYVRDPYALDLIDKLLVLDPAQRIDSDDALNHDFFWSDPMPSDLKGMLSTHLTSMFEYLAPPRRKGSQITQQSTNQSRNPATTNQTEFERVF

[9] = molecular target: Hepatocyte growth factor receptor (Homo sapiens, UniProt P08581, M1250T); experiment: Inhibition of phosphorylated MET M1250T mutant (unknown origin) pre-incubated for 30 mins before biotinylated poly(glutamate-alanine-tyrosine) peptide addition and measured after 5 mins by HTRF assay
[10] = Lipophilicity, log D of the compound by HPLC method; type: physicochemical
[11] = molecular target: Hepatocyte growth factor receptor (Homo sapiens, UniProt P08581, L1195V); experiment: Inhibition of phosphorylated MET L1195V mutant (unknown origin) pre-incubated for 30 mins before biotinylated poly(glutamate-alanine-tyrosine) peptide addition and measured after 5 mins by HTRF assay
Chain of Hepatocyte growth factor receptor (Homo sapiens, UniProt P08581, L1195V) (P08581 25-1390 L1195V limits assumed): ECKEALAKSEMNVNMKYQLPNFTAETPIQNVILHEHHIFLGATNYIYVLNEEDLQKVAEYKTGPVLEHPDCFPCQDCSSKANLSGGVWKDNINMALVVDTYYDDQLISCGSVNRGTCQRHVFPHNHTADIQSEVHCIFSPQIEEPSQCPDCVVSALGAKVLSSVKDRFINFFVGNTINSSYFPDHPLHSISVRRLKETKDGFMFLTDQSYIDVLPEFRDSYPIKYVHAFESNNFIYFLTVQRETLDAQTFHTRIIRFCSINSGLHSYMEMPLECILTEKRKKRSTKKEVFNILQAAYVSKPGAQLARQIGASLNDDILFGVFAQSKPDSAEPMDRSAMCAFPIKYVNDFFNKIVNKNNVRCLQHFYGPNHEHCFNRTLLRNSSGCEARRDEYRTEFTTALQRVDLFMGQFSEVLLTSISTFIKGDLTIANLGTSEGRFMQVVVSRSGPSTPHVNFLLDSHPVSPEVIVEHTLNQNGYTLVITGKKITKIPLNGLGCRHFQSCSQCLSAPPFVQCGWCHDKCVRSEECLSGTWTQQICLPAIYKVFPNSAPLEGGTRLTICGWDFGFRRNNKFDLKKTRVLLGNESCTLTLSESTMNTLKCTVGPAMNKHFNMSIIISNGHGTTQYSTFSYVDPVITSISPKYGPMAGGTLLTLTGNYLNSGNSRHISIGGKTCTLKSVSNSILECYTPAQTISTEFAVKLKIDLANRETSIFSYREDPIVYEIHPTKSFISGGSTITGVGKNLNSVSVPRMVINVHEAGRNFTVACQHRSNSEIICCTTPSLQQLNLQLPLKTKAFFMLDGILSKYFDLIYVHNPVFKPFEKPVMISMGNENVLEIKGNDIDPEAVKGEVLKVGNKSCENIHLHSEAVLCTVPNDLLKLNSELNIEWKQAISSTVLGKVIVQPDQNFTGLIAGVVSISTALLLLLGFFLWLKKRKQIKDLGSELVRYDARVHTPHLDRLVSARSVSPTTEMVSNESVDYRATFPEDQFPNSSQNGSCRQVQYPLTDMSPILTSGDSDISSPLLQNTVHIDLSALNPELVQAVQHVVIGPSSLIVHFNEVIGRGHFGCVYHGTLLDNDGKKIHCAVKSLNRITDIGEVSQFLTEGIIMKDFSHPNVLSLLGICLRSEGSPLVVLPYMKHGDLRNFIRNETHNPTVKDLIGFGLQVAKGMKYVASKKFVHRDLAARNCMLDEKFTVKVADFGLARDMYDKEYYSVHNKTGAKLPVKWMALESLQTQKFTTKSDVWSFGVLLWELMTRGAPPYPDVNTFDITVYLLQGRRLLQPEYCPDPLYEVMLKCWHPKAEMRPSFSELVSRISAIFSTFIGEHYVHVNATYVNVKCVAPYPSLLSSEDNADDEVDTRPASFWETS

MKN-45 = experiment: Antiproliferative activity against human MKN45 cells assessed as reduction in [14C]-thymidine incorporation incubated for 96 hrs by beta counting method; type: functional, cell-based; settings: for IC50: MKN-45, 96 h
Procedure, shortened: (§1)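 MKN-45 is a MET-amplified human gastric tumour cell line.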

[12] = molecular target: T2, Hepatocyte growth factor receptor; experiment: Inhibition of phosphorylated MET in human MKN45 cells assessed as reduction in pMET Y1230/1234/1235 level incubated for 1 hr by ELISA; type: cell-based; procedure, shortened: as §1
[13] = Equilibrium solubility in phosphate buffer in presence of 10% Labrasol at pH 7.4; type: physicochemical; settings: phosphate buffer with 10% Labrasol
[14] = Oral bioavailability in mouse; type: ADME, organism-based; settings: in vivo
[15] = molecular target: T2, Hepatocyte growth factor receptor; experiment: Binding affinity to MET (unknown origin) by isothermal titration calorimetry
Tubulin = experiment: Binding affinity to tubulin (unknown origin); type: protein-complex assay, Homo sapiens
[16] = Genotoxicity in Salmonella typhimurium by Ames test; type: toxicity; settings: salmonella enterica subsp. enterica serovar typhimurium

| IC50 (Cytochrome P450 3A4 [1]) [nM] | IC50 [2] [nM] | IC50 [3] [nM] | metabolised at 20 min, 5 µM [4] [%] | INH (Cytochrome P450 3A4 [5]) [%/min] | Papp A→B at 20 µM [6] [×10⁻⁶ cm/s] | solubility thermodynamic [7] [µM] | IC50 [8] [nM] | IC50 [9] [nM] | logD [10] | IC50 [11] [nM] | IC50 (MKN-45) [nM] | IC50 [12] [nM] | solubility thermodynamic [13] [µM] | bioavailability [14] [%] | Kd [15] [nM] | IC50 (Tubulin) [nM] | inhibition [12] | SMILES | Activity [16] | inhibition (MKN-45) |
| --- | --- | --- | --- | --- | --- | --- | --- | --- | --- | --- | --- | --- | --- | --- | --- | --- | --- | --- | --- | --- |
| 7900 | 174 | 2 | 32 | -12.8 | 0.8 | < 2 | – | – | – | – | – | – | – | – | – | – | – | O=C(NCCN1CCOCC1)Nc1nc2ccc(Sc3nnc4ccc(Oc5ccccc5)nn34)cc2s1 | – | – |
| 2900 | 139 | 1 | 38 | -9.1 | – | < 2 | – | – | – | – | – | – | – | – | – | – | – | O=C(NCCN1CCOCC1)Nc1nc2ccc(Sc3nnc4ccc(NC5CCCCC5)nn34)cc2s1 | – | – |
| – | – | 5 | – | – | – | – | 6 | – | – | – | – | – | – | – | – | – | – | COCCNC(=O)Nc1nc2cc(OS(=O)(=O)c3c(F)cccc3F)ccc2[nH]1 | – | – |
| – | 883 | 3 | – | – | – | < 1 | – | 13 | 4.7 | 61 | 7 | 4 | 64 | – | – | – | – | O=C(Nc1nc2ccc(Sc3nnc4ccc(-c5ccc(F)cc5)nn34)cc2s1)C1CC1 | – | – |
| 8700 | 140 | 5 | 23 | -11.3 | 0.7 | < 2 | – | – | – | – | – | – | – | – | – | – | – | CCCCOc1ccc2nnc(Sc3ccc4nc(NC(=O)NCCN5CCOCC5)sc4c3)n2n1 | – | – |
| 31000 | 216 | 6 | 29 | -5.5 | 2.6 | < 2 | – | – | – | – | – | – | – | 12 | – | – | – | O=C(NCCN1CCOCC1)Nc1nc2ccc(Sc3nnc4ccc(OC5CCCC5)nn34)cc2s1 | – | – |
| 4000 | 643 | 3 | 51 | -13.1 | – | 5 (≈ 2.5 µg/mL) | – | – | – | – | – | – | 460 | – | – | – | – | CCOc1ccc2nnc(Sc3ccc4nc(NC(=O)NCCN5CCOCC5)sc4c3)n2n1 | – | – |
| 14000 | 407 | 15 | 36 | -11.6 | 2 | < 2 | – | – | – | – | – | – | – | – | – | – | – | O=C(NCCN1CCOCC1)Nc1nc2ccc(Sc3nnc4ccc(OC5CCCCCC5)nn34)cc2s1 | – | – |
| 2700 | 252 | 2 | 23 | -4.6 | 9.8 | < 2 | – | – | – | – | – | – | 500 | 17 | 0.6 | – | – | O=C(NCCN1CCOCC1)Nc1nc2ccc(Sc3nnc4ccc(OC5CCCCC5)nn34)cc2s1 | – | – |
| – | > 10000 | 20 | – | – | – | < 1 | – | 455 | 4.1 | 835 | 45 | 13 | 543 | – | – | – | – | Fc1ccc(-c2ccc3nnc(Sc4ccc5nc(NCCN6CCOCC6)sc5c4)n3n2)cc1 | – | – |
| – | – | 23 | – | – | – | – | 1200 | – | – | – | – | – | – | – | – | 2700 | – | COC(=O)Nc1nc2cc(OS(=O)(=O)c3c(Cl)cccc3Cl)ccc2[nH]1 | – | – |
| – | > 10000 | 10 | – | – | – | – | – | 245 | > 4.6 | 9000 | 81 | 43 | 44 | – | – | – | – | Nc1nc2ccc(Sc3nnc4ccc(-c5ccc(F)cc5)nn34)cc2s1 | – | – |
| 200 | 274 | 1 | 26 | -3.8 | – | < 2 | – | – | – | – | – | – | – | – | – | – | – | O=C(NCCN1CCOCC1)Nc1nc2ccc(Sc3nnc4ccc(NC5CC5)nn34)cc2s1 | – | – |
| – | > 10000 | 15 | – | – | – | < 2.5 | – | 417 | > 4.6 | > 10000 | 42 | 15 | – | – | – | – | – | CCNc1nc2ccc(Sc3nnc4ccc(-c5ccc(F)cc5)nn34)cc2s1 | – | – |
| – | 864 | 3 | – | – | – | < 1 | – | 71 | 4.15 | 148 | 33 | 10 | 1000 | – | – | – | – | CCN(CC)CCNC(=O)Nc1nc2ccc(Sc3nnc4ccc(-c5ccc(F)cc5)nn34)cc2s1 | – | – |
| – | – | 10 | – | – | – | – | > 10000 | – | 3.8 | – | – | – | – | – | – | 2000 | Active | COC(=O)Nc1nc2cc(Sc3nnc4ccc(-c5ccc(F)cc5)nn34)ccc2[nH]1 | Toxic | Active |
| – | > 10000 | 45 | – | – | – | 8 (≈ 4.41 µg/mL) | – | – | 4.1 | 6520 | 95 | 25 | 245 | – | – | – | – | O=C(Nc1nc2ccc(Sc3nnc4ccc(-c5ccc(F)cc5)nn34)cc2s1)OCCN1CCOCC1 | – | – |
| 34000 | 4800 | 29 | 11 | -2.3 | – | 70 (≈ 32 µg/mL) | – | – | – | – | – | – | 1070 | – | 12 | – | – | O=C(NCCN1CCOCC1)Nc1nc2ccc(Sc3nnc4cccnn34)cc2s1 | – | – |
| – | > 10000 | 4 | – | – | – | < 2 | – | 128 | > 4.6 | > 10000 | 22 | 13 | – | – | – | – | – | O=C(CC1CC1)Nc1nc2ccc(Sc3nnc4ccc(-c5ccc(F)cc5)nn34)cc2s1 | – | – |
| – | 1170 | 6 | – | – | – | – | – | 93 | 4.3 | 318 | 12 | 2 | 96 | – | – | – | – | O=C(CCCN1CCOCC1)Nc1nc2ccc(Sc3nnc4ccc(-c5ccc(F)cc5)nn34)cc2s1 | – | – |
| 2000 | 56 | 3 | 16 | -12.2 | 0.8 | < 2 | – | – | – | – | – | – | – | – | – | – | – | O=C(NCCN1CCOCC1)Nc1nc2ccc(Sc3nnc4ccc(Oc5cccc(F)c5)nn34)cc2s1 | – | – |
| 1800 | 140 | 10 | 24 | -8.2 | 0.4 | 32 (≈ 17.6 µg/mL) | – | – | – | – | – | – | 1170 | – | 8.7 | – | – | O=C(NCCN1CCOCC1)Nc1nc2ccc(Sc3nnc4ccc(-c5cccc(F)c5)nn34)cc2s1 | – | – |
| – | > 10000 | 16 | – | – | – | < 1 | – | – | > 4.6 | > 10000 | 91 | 22 | 15 | – | – | > 25000 | – | COC(=O)Nc1nc2ccc(Sc3nnc4ccc(-c5ccc(F)cc5)nn34)cc2s1 | Non-Toxic | – |
| > 40000 | 217 | 1 | 39 | -14.2 | 0.2 | 89 (≈ 49.5 µg/mL) | – | – | – | – | – | – | – | – | – | – | – | O=C(NCCN1CCOCC1)Nc1nc2ccc(Sc3nnc4ccc(NC5CCOCC5)nn34)cc2s1 | – | – |
| – | 23 | 2 | – | – | – | < 2 | – | – | 3.9 | – | 2.7 | 29 | – | – | – | – | – | CCN1CCC(CCNC(=O)Nc2nc3ccc(Sc4nnc5ccc(-c6cccs6)nn45)cc3s2)CC1 | – | – |
